According to ChEMBL document CHEMBL1150800, “Multiple-dose escalation study of the safety, pharmacokinetics, and biologic activity of oral AMD070, a selective CXCR4 receptor inhibitor, in human subjects” (Antimicrob Agents Chemother, 2007):
Converted amounts (≈) assume the structure as drawn.

What was measured:
[1] = Drug level in fasting healthy human at 100 mg, po administered as single dose after 12 hrs; format: ADME, organism-based; conditions: in vivo, read-out: Drug uptake
Outline: (§1)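 Healthy male volunteers, three per cohort, one oral dose after 8-h overnight fast, fasting kept until 1 h post-dose. Plasma sampled predose and at 0.5, 1, 1.5, 2, 3, 4, 6, 8, 12, 16, 20, 24 h. Levels by validated HPLC-MS/MS (liquid-liquid extraction, positive-ion electrospray). Noncompartmental analysis, log-linear trapezoidal AUC, summarized per cohort.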

Homo sapiens [2] = experiment: Apparent volume of distribution in fasting healthy human at 200 mg, po administered every 12 hrs; format: ADME, organism-based; conditions: in vivo
Outline: (§2)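 Six healthy men per cohort dosed orally q12h for seven doses. Morning doses given after 8-h fast, with fasting until 1 h post-dose. After the final dose (72 h after the first) plasma was sampled predose and 0.5–24 h. Validated HPLC-MS/MS assay. Noncompartmental parameters (log-linear trapezoidal AUC) from all time points, summarized per cohort.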

[3] = test system: Human immunodeficiency virus 1; experiment: Antiviral activity against HIV1 NL4.3 in human MT4 cells; format: functional, organism-based; conditions: Human immunodeficiency virus 1, MT4
[4] = Drug level in fasting healthy human at 400 mg, po administered every 12 hrs measured after 72 hrs; format: ADME, organism-based; conditions: in vivo, read-out: Drug uptake; outline: as §2
[5] = Drug level in fasting healthy human at 400 mg, po administered as single dose after 12 hrs; format: ADME, organism-based; conditions: in vivo, read-out: Drug uptake; outline: as §1
Homo sapiens [6] = experiment: Apparent volume of distribution in fasting healthy human at 200 mg, po administered as single dose after 12 hrs; format: ADME, organism-based; conditions: in vivo; outline: as §1
[7] = Half life in rat; format: ADME, organism-based; conditions: in vivo
[8] = Drug level in fasting healthy human at 100 mg, po administered every 12 hrs measured after 72 hrs; format: ADME, organism-based; conditions: in vivo, read-out: Drug uptake; outline: as §2
Homo sapiens [9] = experiment: Decrease in CD4 cell count in fasting healthy human at 100 mg, po administered every 12 hrs measured after 24 hrs relative to baseline; format: functional; set-up: scale not given: the % may be the effect or the level left
Outline: (§3)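 CD4+ counts drawn before the first dose and at 2, 4, 6, 8 and 24 h after the final (seventh) q12h oral dose in fasting healthy men. Each post-dose value divided by the baseline value to give a ratio. Deviation from no effect tested by Wilcoxon rank sum, dose trend by Jonckheere-Terpstra.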

[10] = Terminal half life in rat; format: ADME, organism-based; conditions: in vivo
[11] = Half life in dog; format: ADME, organism-based, Canis lupus familiaris; conditions: in vivo
[12] = Terminal half life in dog; format: ADME, organism-based, Canis lupus familiaris; conditions: in vivo
[13] = Cmax in fasting healthy human at 400 mg, po administered every 12 hrs; format: ADME, organism-based; set-up: dose 400 mg, route oral; conditions: in vivo; outline: as §2
[14] = Tmax in fasting healthy human at 400 mg, po administered every 12 hrs; format: ADME, organism-based; conditions: in vivo
Outline: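 Six healthy male volunteers per cohort received seven oral doses q12h. Morning doses followed an 8-h fast, with fasting continued until 1 h post-dose. After the final dose (72 h after the first), plasma was sampled pre-dose and at 0.5–24 h, and assayed by validated HPLC-MS/MS. Tmax came from individual noncompartmental analysis, summarized per cohort.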

[15] = Cmax in fasting healthy human at 200 mg, po administered every 12 hrs; format: ADME, organism-based; set-up: dose 200 mg, route oral; conditions: in vivo; outline: as §2
[16] = AUC (0 to 12 hrs) in fasting healthy human at 200 mg, po administered every 12 hrs measured between 72 to 84 hrs postdose; format: ADME, organism-based; set-up: dose 200 mg, time < 12 hr, route oral; conditions: plasma; outline: as §2
Homo sapiens [17] = experiment: Decrease in CD4 cell count in fasting healthy human at 200 mg, po administered every 12 hrs measured after 24 hrs relative to baseline; format: functional; set-up: scale not given: the % may be the effect or the level left; outline: as §3
Homo sapiens [18] = experiment: Induction of leucocytosis in po dosed fasting healthy human assessed as increase in WBC count; format: functional, organism-based
Outline: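 Total WBC drawn predose and at 2, 4, 6, 8 and 24 h after oral dosing (single-dose cohorts from 200 mg, and multiple-dose cohorts). Ratio taken to baseline. WBC ratio against plasma concentration at all sampling times (n = 232) fit to an Emax model giving Emax and EC50. Per-subject maximum ratio also fit to dose, AUC0-24 and Cmax.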

[19] = Cmax in fasting healthy human at 200 mg, po administered as single dose; format: ADME, organism-based; set-up: dose 200 mg, route oral; conditions: in vivo; outline: as §1
[20] = Cmax in fasting healthy human at 50 mg, po administered as single dose; format: ADME, organism-based; set-up: dose 50 mg, route oral; conditions: in vivo; outline: as §1
[21] = Cmax in fasting healthy human at 100 mg, po administered as single dose; format: ADME, organism-based; set-up: dose 100 mg, route oral; conditions: in vivo; outline: as §1
Homo sapiens [22] = experiment: Apparent volume of distribution in fasting healthy human at 400 mg, po administered every 12 hrs; format: ADME, organism-based; conditions: in vivo; outline: as §2
Homo sapiens [23] = experiment: Apparent volume of distribution in fasting healthy human at 50 mg, po administered as single dose after 12 hrs; format: ADME, organism-based; conditions: in vivo; outline: as §1
[24] = Drug level in fasting healthy human at 50 mg, po administered as single dose after 12 hrs; format: ADME, organism-based; conditions: in vivo, read-out: Drug uptake; outline: as §1
Homo sapiens [25] = experiment: Half life in fasting healthy human at 400 mg, po administered as single dose after 12 hrs; format: ADME, organism-based; conditions: in vivo; outline: as §1
Homo sapiens [26] = experiment: Apparent volume of distribution in fasting healthy human at 400 mg, po administered as single dose after 12 hrs; format: ADME, organism-based; conditions: in vivo; outline: as §1

concentration at 12 h [1]: 2.1 ng/mL
Vd (Homo sapiens [2]): 1923 L
EC90 [3]: 0.044 µg/mL (≈ 0.126 µM)
IC50 [3]: 0.0023 µg/mL (≈ 0.00658 µM)
concentration at 72 h [4]: 122 ng/mL
concentration at 12 h [5]: 44.6 ng/mL
Vd (Homo sapiens [6]): 2152 L
half-life [7]: 1.4 h
concentration at 72 h [8]: 6.8 ng/mL
half-life [10]: 10 h
half-life [11]: 0.7 h
half-life [12]: 10 h
Cmax [13]: 2300 ng/mL
Tmax [14]: 1.8 h
Cmax [15]: 793 ng/mL
AUC at 12 h [16]: 1590 ng·h/mL
Cmax [19]: 995 ng/mL
Cmax [20]: 159 ng/mL
Cmax [21]: 276 ng/mL
Vd (Homo sapiens [22]): 966 L
Vd (Homo sapiens [23]): 3620 L
concentration at 12 h [24]: 1.5 ng/mL
t1/2 (Homo sapiens [25]): 11.2 h
Vd (Homo sapiens [26]): 918 L
Structure (SMILES): NCCCCN(Cc1nc2ccccc2[nH]1)[C@H]1CCCc2cccnc21 [MAVORIXAFOR]
Activity (Homo sapiens [9]): 80%
Activity (Homo sapiens [17]): 80%
EC50 (Homo sapiens [18]): 0.039 µg/mL (≈ 0.112 µM)
